How the values were obtained:
Quadruplex DNA [1] = test: Stabilization of human Tel26 G4 quadruplex DNA assessed as thermal stability by measuring difference in melting temperature t1/2 by circular dichroism spectroscopy; type: nucleic-acid assay
[2] = Stabilization of d(CGC GAA TTC GCG TIT CGC GAA TTC GCG) DNA hairpin (unknown origin) assessed as thermal stability by measuring difference in melting temperature t1/2 by circular dichroism spectroscopy (reference value: 75.4 +/- 0.2 degC)
How it was run: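 CD melting of 15 μM annealed hairpin duplex in 5 mM K phosphate pH 7.0 with 20 mM KCl, with or without ligand at 2 molar equiv added to the folded DNA. The signal was followed at 252 nm from 20 to 100 °C at 1 °C/min, with T1/2 taken from a curve fit. ΔT1/2 is relative to DNA alone; duplicate runs, averaged.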

Quadruplex DNA [3] = test: Stabilization of c-kit2 G4 quadruplex d(CGGGCGGGCGCTAGGGAGGGT) DNA (unknown origin) assessed as thermal stability by measuring difference in melting temperature t1/2 by circular dichroism spectroscopy (reference value: 61.5 +/- 0.5 degC); type: nucleic-acid assay
Quadruplex DNA [4] = test: Stabilization of c-kit1 G4 quadruplex d(DNA AGGGAGGGCGCTGGGAGGAGGG) DNA (unknown origin) assessed as thermal stability by measuring difference in melting temperature t1/2 by circular dichroism spectroscopy (reference value: 54 +/- 0.5 degC); type: nucleic-acid assay
Quadruplex DNA [5] = test: Stabilization of c-myc G4 quadruplex d(TTAGGGTTAGGGTTAGGGTTAGGGTT) DNA (unknown origin) assessed as thermal stability by measuring difference in melting temperature t1/2 by circular dichroism spectroscopy (reference value: 72 +/- 0.5 degC); type: nucleic-acid assay
Quadruplex DNA [6] = test: Stabilization of F-c-kit1-T quadruplex DNA (unknown origin) by measuring difference in melting temperature t1/2 by FRET assay; type: nucleic-acid assay
How it was run: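 FRET melting of 0.2 μM prefolded FAM/TAMRA-labelled c-kit1 in 5 mM potassium phosphate pH 7.0 with 20 mM KCl, with ligand at 2 molar equiv. Unlabelled hairpin competitor added at 3 or 10 μM (15 or 50 equiv). FAM emission at 520 nm (excitation 492 nm) followed from 15 to 90 °C at 0.2 °C/min. ΔT1/2 versus no ligand. At least duplicate.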

U2OS [7] = test: Induction of DNA damage in human U2OS cells assessed as increase in gammaH2AX phosphorylation at S139 incubated for 24 hrs by immunofluorescence microscopy; type: functional, cell-based; conditions: read-out: IC50 (the source's name)
How it was run: (§1)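 U2OS cells treated 24 h. Fixed with 4% formaldehyde, permeabilized with 0.5% Triton X-100, blocked with 8% BSA, stained with anti-γH2AX (1:500) and Alexa Fluor 594 secondary, DAPI counterstain. Fluorescence microscopy signal quantified as fold over untreated.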

U2OS [8] = test: Induction of DNA damage in human U2OS cells assessed as fold increase in gammaH2AX phosphorylation at […] by measuring fold change at 10 uM incubated for 24 hrs by immunofluorescence microscopy; type: functional; how it was run: as §1
[9] = Cytotoxicity against mouse MNMCA1 cells assessed as cell survival preincubated for 24 hrs with compound further incubated for 48 hrs in drug free medium by MTT assay; type: functional, cell-based
How it was run: (§2)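 Exponentially growing cells seeded and treated 24 h after seeding with increasing concentrations for 24 h. Cells then recovered 48 h in drug-free medium. MTT added for 1 h at 37 °C, formazan dissolved in DMSO, absorbance read at 540 nm. IC50 from linear regression. Means ± SEM of two independent experiments in triplicate.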

U2OS [10] = test: Cytotoxicity against human U2OS cells assessed as cell survival preincubated for 24 hrs with compound further incubated for 48 hrs in drug free medium by MTT assay; type: functional, cell-based; how it was run: as §2
[11] = Stabilization of F-c-kit1-T (unknown origin) assessed as difference in melting temperature t1/2 in presence of d(CGC GAA TTC GCG TIT CGC GAA TTC GCG) DNA hairpin (unknown origin) measured at 1:15 G4 to hairpin DNA ratio by FRET assay
How it was run: (§3)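 FRET melting of 0.2 μM prefolded FAM/TAMRA dual-labelled c-kit1 G4 in 5 mM K phosphate pH 7.0 with 20 mM KCl. Ligand was added at 2 molar equiv, with unlabelled hairpin competitor at 3 or 10 μM final (15 or 50 equiv relative to G4). FAM emission was read at 520 nm (excitation 492 nm) while heating at 0.2 °C/min over 15–90 °C. ΔT1/2 is relative to no ligand; at least duplicate, averaged.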

[12] = Stabilization of F-c-kit1-T (unknown origin) assessed as difference in melting temperature t1/2 in presence of d(CGC GAA TTC GCG TIT CGC GAA TTC GCG) DNA hairpin (unknown origin) measured at 1:50 G4 to hairpin DNA ratio by FRET assay; how it was run: as §3
[13] = Genotoxicity in mouse MNMCA1 cells assessed as induction of micronuclei formation measured after 24 hrs by DAPI staining based analysis; type: toxicity, cell-based; conditions: mnmca1, 24 h
Quadruplex DNA [14] = test: Displacement of thiazole orange from c-kit1 G4 quadruplex d(DNA AGGGAGGGCGCTGGGAGGAGGG) DNA (unknown origin) assessed as relative affinity by fluorescent intercalator displacement assay; type: nucleic-acid assay
How it was run: (§4)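 G4 DNA at 0.25 μM with 0.5 μM thiazole orange in 5 mM potassium phosphate pH 7.0 containing 20 mM KCl (LiCl for c-myc), 20 °C. Ligand titrated from 0.5 to 20 molar equiv with 3 min equilibration per addition. Excitation 485 nm, emission 500–650 nm. %displacement = 100 − (F/F0×100); DC50 is the concentration displacing 50% TO. Duplicate titrations.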

Quadruplex DNA [15] = test: Displacement of thiazole orange from c-myc G4 quadruplex d(TTAGGGTTAGGGTTAGGGTTAGGGTT) DNA (unknown origin) assessed as relative affinity by fluorescent intercalator displacement assay; type: nucleic-acid assay; how it was run: as §4
Quadruplex DNA [16] = test: Binding affinity to c-kit2 G4 quadruplex d(CGGGCGGGCGCTAGGGAGGGT) DNA (unknown origin) assessed as dissociation constant by Microscale thermophoresis analysis; type: nucleic-acid assay
How it was run: (§5)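 MST with Cy5.5-labelled G4 oligonucleotide held at 20 nM, folded in 5 mM potassium phosphate pH 7.0 with 20 mM KCl plus 0.1% Tween. Ligand in 1:2 serial dilution mixed 1:1 with DNA, 20% DMSO final. Kd taken from binding curves.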

Quadruplex DNA [17] = test: Binding affinity to c-kit1 G4 quadruplex d(DNA AGGGAGGGCGCTGGGAGGAGGG) DNA (unknown origin) assessed as dissociation constant by Microscale thermophoresis analysis; type: nucleic-acid assay; how it was run: as §5
Quadruplex DNA [18] = test: Displacement of thiazole orange from c-kit2 G4 quadruplex d(CGGGCGGGCGCTAGGGAGGGT) DNA (unknown origin) assessed as relative affinity by fluorescent intercalator displacement assay; type: nucleic-acid assay; how it was run: as §4
Quadruplex DNA [19] = test: Stabilization of G4 quadruplex DNA in human U2OS cells assessed as BG4 foci formation by measuring fold increase in G4 structure at 10 uM by immunofluorescence microscopy; type: cell-based
How it was run: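 U2OS cells on coverslips treated for […]. Fixed in methanol/acetic acid 3:1, permeabilized with 0.1% Triton X-100, blocked in 2% milk. Stained with 0.5 μg BG4 for 2 h, then anti-FLAG and Alexa Fluor 488 secondary. Signal quantified as fold over untreated.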

Quadruplex DNA [20] = test: Binding affinity toc-myc G4 quadruplex d(TTAGGGTTAGGGTTAGGGTTAGGGTT) DNA (unknown origin) assessed as dissociation constant by Microscale thermophoresis analysis; type: nucleic-acid assay; how it was run: as §5

Row | Structure (SMILES) | ΔTm (Quadruplex DNA [1]) [°C] | ΔTm [2] [°C] | ΔTm (Quadruplex DNA [3]) [°C] | ΔTm (Quadruplex DNA [4]) [°C] | ΔTm (Quadruplex DNA [5]) [°C] | other results
1 | Cc1ccc(-c2nc3n(ccc4nc(-c5ccc(C)cc5)c(/C=N/NC5=NCCN5)n43)c2/C=N/NC2=NCCN2)cc1 | 4.5 | 2.4 | 26.5 | 17.1 | 8.5 | 
2 | Cc1ccc(-c2nc3ccn4c(/C=N/NC5=NCCN5)c(-c5ccccc5)nc4n3c2/C=N/NC2=NCCN2)cc1 | 5.3 | 1.1 | > 30 | 15.2 | 9.1 | ΔTm (Quadruplex DNA [6]): 22.4 °C; EC50 (U2OS [7]): 100000 nM; fold change (FC) (U2OS [8]): 1.45; IC50 [9]: 28600 nM; IC50 (U2OS [10]): 108000 nM; ΔTm [11]: 21.4 °C; ΔTm [12]: 20.2 °C; fold change (FC) [13]: 0.4; IC50 (Quadruplex DNA [14]): 1300 nM; IC50 (Quadruplex DNA [15]): 1300 nM; Kd (Quadruplex DNA [16]): 130 nM; Kd (Quadruplex DNA [17]): 120 nM; IC50 (Quadruplex DNA [18]): 1200 nM; fold change (FC) (Quadruplex DNA [19]): 2.4
3 | Cc1ccc(-c2nc3n(ccc4nc(-c5ccc(C)cc5)c(/C=N/NC(=N)N)n43)c2/C=N/NC(=N)N)cc1 | 5.5 | 4.1 | > 30 | 18.5 | 15.6 | 
4 | N=C(N)N/N=C/c1c(-c2ccc(Cl)cc2)nc2n1ccc1nc(-c3ccccc3)c(/C=N/NC(=N)N)n12 | 8.3 | 2.6 | > 30 | 20.1 | 14.3 | 
5 | N=C(N)N/N=C/c1c(-c2ccsc2)nc2ccn3c(C=O)c(-c4ccsc4)nc3n12 | 4.8 | 2.7 | 25.2 | 16.1 | 9.1 | 
6 | C(=N\NC1=NCCN1)/c1c(-c2ccsc2)nc2n1ccc1nc(-c3ccsc3)c(/C=N/NC3=NCCN3)n12 | 3.8 | 2 | 14.9 | 10.3 | 4.7 | 
7 | N=C(N)N/N=C/c1c(-c2ccc(Cl)cc2)nc2n1ccc1nc(-c3ccc(Cl)cc3)c(/C=N/NC(=N)N)n12 | 4.1 | 2.9 | > 30 | 11.1 | 11.4 | 
8 | Clc1ccc(-c2nc3n(ccc4nc(-c5ccccc5)c(/C=N/NC5=NCCN5)n43)c2/C=N/NC2=NCCN2)cc1 | 6.6 | 1.2 | 19.2 | 17.7 | 10.6 | ΔTm (Quadruplex DNA [6]): 26.6 °C; ΔTm [11]: 24.8 °C; ΔTm [12]: 23.8 °C; Kd (Quadruplex DNA [20]): 1200 nM; IC50 (Quadruplex DNA [14]): 1200 nM; IC50 (Quadruplex DNA [15]): 1300 nM; Kd (Quadruplex DNA [16]): 500 nM; Kd (Quadruplex DNA [17]): 70 nM; IC50 (Quadruplex DNA [18]): 1400 nM
9 | Cc1ccc(-c2nc3n(ccc4nc(-c5ccccc5)c(/C=N/NC5=NCCN5)n43)c2/C=N/NC2=NCCN2)cc1 | 6.2 | 2.2 | > 30 | 21.4 | 13.1 | 
10 | Cc1ccc(-c2nc3n(ccc4nc(-c5ccccc5)c(/C=N/NC(=N)N)n43)c2C=O)cc1 | 3.8 | 1.2 | 20.8 | 6.6 | 3.1 | 
11 | NCCOc1cc(C(=O)Nc2cc(OCCN)c3ccccc3n2)nc(C(=O)Nc2cc(OCCN)c3ccccc3n2)c1 [PYRIDOSTATIN] |  |  |  |  |  | IC50 [9]: 27000 nM
12 | Cc1ccc(-c2nc3n(ccc4nc(-c5ccc(C)cc5)c(/C=N/NC(=N)N)n43)c2C=O)cc1 | 2.1 | 2.3 | 16.2 | 6.1 | 4.6 | 
13 | N=C(N)N/N=C/c1c(-c2ccccc2)nc2n1ccc1nc(-c3ccc(Cl)cc3)c(/C=N/NC(=N)N)n12 | 5 | 2.3 | > 30 | 21.4 | 17.6 | 
14 | Cc1ccc(-c2nc3n(ccc4nc(-c5ccc(C)cc5)c(/C=N/NC5=NCCN5)n43)c2C=O)cc1 | 1.3 | 0 | 6.8 | 3.8 | 1.5 | 
15 | Clc1ccc(-c2nc3n(ccc4nc(-c5ccc(Cl)cc5)c(/C=N/NC5=NCCN5)n43)c2/C=N/NC2=NCCN2)cc1 | 3.3 | 3.5 | 13.7 | 9.6 | 5.5 | 
16 | Cc1ccc(-c2nc3n(ccc4nc(-c5ccccc5)c(/C=N/NC(=N)N)n43)c2/C=N/NC(=N)N)cc1 | 6.3 | 3.2 | > 30 | 25.2 | 16.9 | 

Source: ChEMBL document CHEMBL5126632, “Balancing Affinity, Selectivity, and Cytotoxicity of Hydrazone-Based G-Quadruplex Ligands for Activation of Interferon β Genes in Cancer Cells” (J Med Chem, 2022)
